Active and inactive are the calls of the source.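 Rule for the calls: active = compounds letting at most 1% of the green fluorescent tagged protein gather at the cell membrane; inactive = the rest.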
These molecules were tested against G-protein coupled receptor 55 (Homo sapiens) (UniProt Q9Y2T6) (assay: GPR55 antagonists blocking PKCbII-GFP membrane recruitment, SAR follow-up, imaging, HEK293 (AID 488947)). Conditions: HEK293 GPR55 + PKCbetaII-GFP.
Method in brief: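 System – transfected HEK293 with GPR55 and PKCβII-GFP · Buffer or medium – serum-free MEM · Also added – 10 µM AM251 · Dosing – 4 doses, 10–100 µM · Schedule – compound pre-incubation 15 min at 37 °C, then AM251 exposure 30 min · Detection – fluorescence imaging of GFP after 1% PFA fixation, scored by eye · Replicates – duplicates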

Chain of G-protein coupled receptor 55 (Homo sapiens) (Q9Y2T6 whole entry, looked up): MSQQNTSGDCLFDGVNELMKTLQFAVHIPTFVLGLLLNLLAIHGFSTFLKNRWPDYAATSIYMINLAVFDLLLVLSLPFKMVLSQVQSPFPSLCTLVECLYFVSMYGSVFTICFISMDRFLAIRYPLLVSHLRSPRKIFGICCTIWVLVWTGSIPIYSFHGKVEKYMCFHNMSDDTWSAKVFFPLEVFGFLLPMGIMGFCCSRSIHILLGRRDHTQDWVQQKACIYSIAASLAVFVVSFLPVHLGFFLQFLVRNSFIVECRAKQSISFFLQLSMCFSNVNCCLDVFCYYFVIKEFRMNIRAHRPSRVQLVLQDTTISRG

outcome, active:
Cc1cc(C)c2nc(-c3ccccn3)cc(C(=O)Nc3ccc(S(=O)(=O)Nc4onc(C)c4C)cc3)c2c1
Cc1ccc(C2(C(=O)N3CCC(n4nc(-c5ccccc5)oc4=O)CC3)CC2)cc1
Cc1nc(N2CCN(C(=O)c3ccco3)CC2)c2c3c(sc2n1)CCCC3 active; +
